{
  "source": "ChEMBL document CHEMBL1132480",
  "about": "“Synthesis, acid-base behavior, and binding properties of 6-modified myo-inositol 1,4,5-tris(phosphate)s” (J Med Chem, 1999)",
  "key": {"[1]": {"experiment": "Equilibrium constant (K2) of the compound.", "assay_type": "ADME", "in_short": "(§1)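 Stepwise macroscopic protonation constants measured over pH 2.5–10, where each phosphate has one titratable proton. Observed NMR chemical shifts were treated as weighted averages of the shifts of the protonated and deprotonated species.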"}, "[2]": {"biological_target": "Inositol 1,4,5-trisphosphate-gated calcium channel ITPR3 (Bos taurus, UniProt Q8WN95)", "sequence (Q8WN95 whole entry)": "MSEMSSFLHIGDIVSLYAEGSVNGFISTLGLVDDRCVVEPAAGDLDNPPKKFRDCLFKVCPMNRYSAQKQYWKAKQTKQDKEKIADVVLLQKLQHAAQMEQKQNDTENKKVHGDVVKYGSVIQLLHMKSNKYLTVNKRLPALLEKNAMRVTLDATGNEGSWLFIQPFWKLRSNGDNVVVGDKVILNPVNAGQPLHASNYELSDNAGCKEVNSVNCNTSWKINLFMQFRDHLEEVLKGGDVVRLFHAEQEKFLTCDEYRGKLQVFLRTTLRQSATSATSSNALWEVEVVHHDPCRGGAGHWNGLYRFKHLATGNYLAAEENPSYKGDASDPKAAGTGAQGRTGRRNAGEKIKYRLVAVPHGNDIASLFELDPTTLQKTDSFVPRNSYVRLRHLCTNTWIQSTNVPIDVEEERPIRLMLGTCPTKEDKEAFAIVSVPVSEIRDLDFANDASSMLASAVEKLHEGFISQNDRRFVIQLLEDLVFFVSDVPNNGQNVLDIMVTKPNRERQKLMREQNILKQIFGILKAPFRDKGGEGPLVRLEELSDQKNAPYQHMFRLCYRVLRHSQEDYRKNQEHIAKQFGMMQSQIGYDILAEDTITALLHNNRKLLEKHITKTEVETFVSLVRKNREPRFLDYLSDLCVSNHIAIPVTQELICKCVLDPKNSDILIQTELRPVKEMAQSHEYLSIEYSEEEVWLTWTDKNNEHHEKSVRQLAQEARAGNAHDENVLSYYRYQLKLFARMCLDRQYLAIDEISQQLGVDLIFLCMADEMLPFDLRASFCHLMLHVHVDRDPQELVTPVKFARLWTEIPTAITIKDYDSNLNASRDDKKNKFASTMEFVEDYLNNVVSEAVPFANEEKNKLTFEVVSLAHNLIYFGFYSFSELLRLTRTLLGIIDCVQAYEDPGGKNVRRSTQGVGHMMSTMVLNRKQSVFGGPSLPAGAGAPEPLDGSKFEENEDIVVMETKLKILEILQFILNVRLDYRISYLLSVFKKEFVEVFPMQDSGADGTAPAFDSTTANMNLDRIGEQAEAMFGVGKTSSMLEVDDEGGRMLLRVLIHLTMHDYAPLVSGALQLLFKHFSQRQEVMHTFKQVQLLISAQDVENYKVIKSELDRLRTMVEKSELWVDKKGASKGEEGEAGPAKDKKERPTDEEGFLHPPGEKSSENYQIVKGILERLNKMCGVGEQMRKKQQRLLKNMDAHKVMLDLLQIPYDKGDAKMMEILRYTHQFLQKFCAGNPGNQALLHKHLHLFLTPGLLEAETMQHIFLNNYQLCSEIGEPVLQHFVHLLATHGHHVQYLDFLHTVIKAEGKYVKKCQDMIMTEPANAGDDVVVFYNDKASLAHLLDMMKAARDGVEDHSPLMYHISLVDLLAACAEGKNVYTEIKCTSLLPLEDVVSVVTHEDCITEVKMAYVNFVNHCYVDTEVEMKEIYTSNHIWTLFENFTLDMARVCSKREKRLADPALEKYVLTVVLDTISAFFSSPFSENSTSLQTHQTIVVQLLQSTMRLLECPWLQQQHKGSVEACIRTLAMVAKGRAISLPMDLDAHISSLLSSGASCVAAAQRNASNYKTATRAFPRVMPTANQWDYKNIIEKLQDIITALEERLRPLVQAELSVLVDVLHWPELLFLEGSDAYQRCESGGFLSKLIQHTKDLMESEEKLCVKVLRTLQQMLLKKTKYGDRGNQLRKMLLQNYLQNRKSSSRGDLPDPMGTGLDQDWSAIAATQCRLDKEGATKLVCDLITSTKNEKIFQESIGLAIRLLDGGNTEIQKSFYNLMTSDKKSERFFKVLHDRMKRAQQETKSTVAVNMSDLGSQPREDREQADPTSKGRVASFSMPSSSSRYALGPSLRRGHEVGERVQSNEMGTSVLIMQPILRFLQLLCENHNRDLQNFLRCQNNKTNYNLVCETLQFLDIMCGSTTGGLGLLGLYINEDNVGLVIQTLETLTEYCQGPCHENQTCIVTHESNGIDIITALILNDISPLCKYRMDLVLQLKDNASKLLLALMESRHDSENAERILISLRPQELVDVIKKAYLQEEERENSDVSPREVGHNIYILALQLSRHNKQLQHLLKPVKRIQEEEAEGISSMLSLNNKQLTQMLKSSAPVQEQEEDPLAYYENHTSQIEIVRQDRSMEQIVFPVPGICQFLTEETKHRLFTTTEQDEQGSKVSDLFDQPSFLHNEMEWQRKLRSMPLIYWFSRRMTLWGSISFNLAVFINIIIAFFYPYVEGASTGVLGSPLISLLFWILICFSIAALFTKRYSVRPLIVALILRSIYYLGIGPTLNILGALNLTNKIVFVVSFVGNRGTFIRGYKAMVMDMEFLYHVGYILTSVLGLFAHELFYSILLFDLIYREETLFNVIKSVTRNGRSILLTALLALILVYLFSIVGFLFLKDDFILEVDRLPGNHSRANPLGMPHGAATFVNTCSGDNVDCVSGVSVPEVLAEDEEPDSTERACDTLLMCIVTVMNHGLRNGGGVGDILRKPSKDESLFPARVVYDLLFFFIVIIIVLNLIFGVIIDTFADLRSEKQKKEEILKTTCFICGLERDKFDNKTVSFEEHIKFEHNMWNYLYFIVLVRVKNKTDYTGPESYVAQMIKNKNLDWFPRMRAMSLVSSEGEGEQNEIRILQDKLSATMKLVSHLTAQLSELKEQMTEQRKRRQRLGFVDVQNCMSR", "experiment": "Binding affinity against Inositol 1,4,5-trisphosphate receptor on bovine adrenal cortex microsomes."}, "[3]": {"experiment": "Equilibrium constant (K4) of the compound.", "assay_type": "ADME", "in_short": "as §1"}, "[4]": {"experiment": "Equilibrium constant (K3) of the compound.", "assay_type": "ADME", "in_short": "as §1"}, "[5]": {"experiment": "Equilibrium constant (K1) of the compound.", "assay_type": "ADME", "in_short": "as §1"}},
  "data": [
    {"smiles": "N[C@@H]1[C@@H](OP(=O)(O)O)[C@H](OP(=O)(O)O)[C@@H](O)[C@@H](O)[C@H]1OP(=O)(O)O", "values": [
      {"measurement": "Log K2", "setting": "[1]", "value": 7.35},
      {"measurement": "IC50", "setting": "[2]", "value": 5, "unit": "µM"},
      {"measurement": "Log K4", "setting": "[3]", "value": 4.62},
      {"measurement": "Log K3", "setting": "[4]", "value": 5.58},
      {"measurement": "Log K1", "setting": "[5]", "value": 10.69}
    ]},
    {"smiles": "O=P(O)(O)O[C@@H]1[C@H](O)[C@H](O)[C@@H](OP(=O)(O)O)[C@H](OP(=O)(O)O)[C@H]1F", "values": [
      {"measurement": "Log K2", "setting": "[1]", "value": 6.64},
      {"measurement": "IC50", "setting": "[2]", "value": 2, "unit": "µM"},
      {"measurement": "Log K3", "setting": "[4]", "value": 5.56},
      {"measurement": "Log K1", "setting": "[5]", "value": 8.76}
    ]},
    {"smiles": "O=P(O)(O)O[C@@H]1[C@H](O)[C@H](O)[C@@H](OP(=O)(O)O)[C@H](OP(=O)(O)O)[C@@H]1O", "values": [
      {"measurement": "Log K2", "setting": "[1]", "value": 6.39},
      {"measurement": "Log K3", "setting": "[4]", "value": 5.4},
      {"measurement": "Log K1", "setting": "[5]", "value": 8.01}
    ]},
    {"smiles": "O=P(O)(O)O[C@@H]1[C@@H](O)[C@@H](O)[C@@H](OP(=O)(O)O)C[C@H]1OP(=O)(O)O", "values": [
      {"measurement": "Log K2", "setting": "[1]", "value": 6.65},
      {"measurement": "IC50", "setting": "[2]", "value": 1, "unit": "µM"},
      {"measurement": "Log K3", "setting": "[4]", "value": 5.53},
      {"measurement": "Log K1", "setting": "[5]", "value": 8.3}
    ]},
    {"smiles": "O=P(O)(O)O[C@@H]1[C@H](O)[C@H](O)[C@@H](OP(=O)(O)O)[C@H](OP(=O)(O)O)[C@H]1O", "note": "[INS(1,4,5)P3]", "values": [
      {"measurement": "Log K2", "setting": "[1]", "value": 6.4},
      {"measurement": "Log K3", "setting": "[4]", "value": 5.31},
      {"measurement": "Log K1", "setting": "[5]", "value": 7.85}
    ]},
    {"smiles": "O=P(O)(O)O[C@@H]1CC[C@@H](OP(=O)(O)O)[C@H](OP(=O)(O)O)C1", "values": [
      {"measurement": "IC50", "setting": "[2]", "value": 3.9, "unit": "µM"}
    ]}
  ]
}
